As usually defined, the IC50 is the midpoint of a concentration-inhibition curve. Usually Cmax stands for the highest concentration seen after dosing. A word on the EC50: it is the midpoint of the concentration-response curve. High values mean weaker potency, low ones greater potency.

SMILES strings stand for the structures.

Series [1] has as its target T1, Transient receptor potential cation channel subfamily A member 1 (Rattus norvegicus, UniProt Q6RI86). Description: Antagonist activity at rat TRPA1 expressed in tetracycline-inducible T-REx expression system transfected CHO cells assessed as inhibition of hypo osmolarity buffer-induced 45Ca2+ uptake preincubated for 10 mins followed by hypo osmolarity buffer addition measured after 3 mins by TopCount microplate scintillator counting method. The series is classed as cell-based. The essentials:
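Compound given 10 min at RT in Ham's F12/15 mM HEPES/0.1% BSA, final 2.0 nM–40 μM (1:3 steps); then hypo-osmolar buffer (final 100 mOsmol) with 45Ca2+ (final 10 μCi/mL), 3 min at RT. Cells washed three times in PBS/0.1 mg/mL BSA, then scintillation counted. Hypotonic uptake = 100%, 300 mOsmol/L buffer = 0%. POC fitted to a four-parameter curve for IC50.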

The target of series [2] is D(2) dopamine receptor (Homo sapiens) (UniProt P14416). Description: Displacement of [3H]methyl-spiperone from human recombinant dopamine D2S receptor expressed in HEK293 cells assessed as remaining radioligand binding at 10 uM after 60 mins by scintillation counting method relative to control. It is filed as cell-based. On the technique in general: In a radioligand displacement assay an active substance lowers the binding of a labelled ligand.
Sequence of D(2) dopamine receptor (Homo sapiens) (P14416 whole entry): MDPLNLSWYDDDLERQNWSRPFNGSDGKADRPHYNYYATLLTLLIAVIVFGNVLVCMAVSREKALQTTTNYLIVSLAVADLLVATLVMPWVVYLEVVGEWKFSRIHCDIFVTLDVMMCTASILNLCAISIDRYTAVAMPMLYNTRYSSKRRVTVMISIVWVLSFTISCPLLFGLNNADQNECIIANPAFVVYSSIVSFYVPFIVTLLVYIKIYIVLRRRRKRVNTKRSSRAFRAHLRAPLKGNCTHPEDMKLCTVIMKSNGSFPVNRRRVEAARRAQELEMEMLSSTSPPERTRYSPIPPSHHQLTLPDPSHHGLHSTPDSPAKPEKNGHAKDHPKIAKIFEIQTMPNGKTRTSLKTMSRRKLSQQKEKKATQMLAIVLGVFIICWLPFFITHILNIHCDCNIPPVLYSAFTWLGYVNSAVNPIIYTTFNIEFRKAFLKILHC

In series [3] the target is Transient receptor potential cation channel subfamily A member 1 (Homo sapiens, UniProt O75762). Kind of series: Antagonist activity at human TRPA1 expressed in tetracycline-inducible T-REx expression system transfected CHO cells assessed as inhibition of AITC-induced 45Ca2+ uptake preincubated for 1 min followed by AITC addition measured after 12 mins. The series is classed as cell-based.
Sequence of Transient receptor potential cation channel subfamily A member 1 (Homo sapiens, UniProt O75762) (O75762 whole entry): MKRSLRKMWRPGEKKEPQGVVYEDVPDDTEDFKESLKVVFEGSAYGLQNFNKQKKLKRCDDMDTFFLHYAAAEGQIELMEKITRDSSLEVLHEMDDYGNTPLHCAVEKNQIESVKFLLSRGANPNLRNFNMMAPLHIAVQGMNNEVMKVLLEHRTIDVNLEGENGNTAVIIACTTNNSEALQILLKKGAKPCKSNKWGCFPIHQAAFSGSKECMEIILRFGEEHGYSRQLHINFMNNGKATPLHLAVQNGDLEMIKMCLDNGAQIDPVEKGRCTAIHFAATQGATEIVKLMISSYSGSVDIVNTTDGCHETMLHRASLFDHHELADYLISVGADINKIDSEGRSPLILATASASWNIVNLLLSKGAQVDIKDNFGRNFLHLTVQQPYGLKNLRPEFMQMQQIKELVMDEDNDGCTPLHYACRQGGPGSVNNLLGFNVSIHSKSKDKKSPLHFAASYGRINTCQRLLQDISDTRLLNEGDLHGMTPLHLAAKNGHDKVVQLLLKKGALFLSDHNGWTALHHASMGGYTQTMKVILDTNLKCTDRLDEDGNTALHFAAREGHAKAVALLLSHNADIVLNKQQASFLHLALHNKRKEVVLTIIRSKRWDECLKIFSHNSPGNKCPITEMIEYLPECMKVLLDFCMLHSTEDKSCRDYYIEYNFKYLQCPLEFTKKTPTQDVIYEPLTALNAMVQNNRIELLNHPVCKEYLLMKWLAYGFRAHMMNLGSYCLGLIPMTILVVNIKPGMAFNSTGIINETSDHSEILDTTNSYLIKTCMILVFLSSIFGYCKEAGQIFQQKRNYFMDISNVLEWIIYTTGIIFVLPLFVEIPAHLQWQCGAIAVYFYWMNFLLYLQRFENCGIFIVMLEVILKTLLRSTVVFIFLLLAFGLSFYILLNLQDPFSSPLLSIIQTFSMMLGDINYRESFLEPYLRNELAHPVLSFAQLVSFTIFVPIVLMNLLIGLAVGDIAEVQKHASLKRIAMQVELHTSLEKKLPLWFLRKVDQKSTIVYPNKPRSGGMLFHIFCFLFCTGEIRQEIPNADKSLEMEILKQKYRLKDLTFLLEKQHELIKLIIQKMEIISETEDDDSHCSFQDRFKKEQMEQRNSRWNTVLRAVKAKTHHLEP

Series [4] can be described thus: Cmax in rat at 30 mg/kg, po. It is filed as ADME, organism-based. Also noted: dose 30 mg/kg, route oral. Conditions: in vivo. In short, it runs like this:
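Rat oral PK at 30 mg/kg (10 mg/kg for one analogue) in 1% Tween 80/2% HPMC/97% water with methanesulfonic acid, pH 2.2.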

Series [5] has as its target D(3) dopamine receptor (Homo sapiens) (UniProt P35462). Description: Displacement of [3H]methyl-spiperone from human recombinant dopamine D3 receptor expressed in CHO cells assessed as remaining radioligand binding at 10 uM after 60 mins by scintillation counting method relative to control. The series is classed as cell-based.
Series [6] concerns the target T1, Transient receptor potential cation channel subfamily A member 1. Kind of series: Agonist activity at rat TRPA1 expressed in tetracycline-inducible T-REx expression system transfected CHO cells by 45Ca2+ uptake assay. It is filed as cell-based.
Series [7] deals with Histamine H1 receptor (Homo sapiens) (UniProt P35367). Kind of series: Displacement of [3H]pyrilamine from human recombinant histamine H1 receptor expressed in HEK293 cells assessed as remaining radioligand binding at 10 uM after 60 mins by scintillation counting method relative to control. The series is classed as cell-based.
Sequence of Histamine H1 receptor (Homo sapiens) (P35367 whole entry): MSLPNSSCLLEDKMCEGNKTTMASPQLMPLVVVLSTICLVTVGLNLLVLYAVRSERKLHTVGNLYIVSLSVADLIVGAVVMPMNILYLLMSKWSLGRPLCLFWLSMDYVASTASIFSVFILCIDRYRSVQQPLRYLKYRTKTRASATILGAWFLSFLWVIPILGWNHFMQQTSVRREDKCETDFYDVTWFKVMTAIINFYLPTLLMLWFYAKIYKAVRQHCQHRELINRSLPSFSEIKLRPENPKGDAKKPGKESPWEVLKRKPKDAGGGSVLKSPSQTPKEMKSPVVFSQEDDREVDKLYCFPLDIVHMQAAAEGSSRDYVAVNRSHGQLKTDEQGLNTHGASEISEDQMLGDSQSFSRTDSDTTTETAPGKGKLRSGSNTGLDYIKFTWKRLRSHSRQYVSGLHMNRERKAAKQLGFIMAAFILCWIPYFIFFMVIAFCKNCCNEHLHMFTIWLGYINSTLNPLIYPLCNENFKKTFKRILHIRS
Series [8] has as its target T1, Transient receptor potential cation channel subfamily A member 1. Kind of series: Antagonist activity at rat TRPA1 expressed in tetracycline-inducible T-REx expression system transfected CHO cells assessed as inhibition of methylglyoxal-induced 45Ca2+ uptake preincubated for 10 mins followed by methylglyoxal addition measured after 3 mins by TopCount microplate scintillator counting method. The series is classed as cell-based. The essentials: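 Compound given 10 min at RT in HBSS/1 mM HEPES/0.1 mg/mL BSA, final 2.0 nM–40 μM (1:3 steps); then methylglyoxal (final 2.74 mM) plus 45Ca2+ (final 10 μCi/mL) in Ham's F-12/15 mM HEPES/0.1% BSA, 3 min at RT. Cells washed three times, then scintillation counted. MG uptake = 100%, no-agonist buffer = 0%. Four-parameter fit gives IC50.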

T1 sequence (Q6RI86 whole entry): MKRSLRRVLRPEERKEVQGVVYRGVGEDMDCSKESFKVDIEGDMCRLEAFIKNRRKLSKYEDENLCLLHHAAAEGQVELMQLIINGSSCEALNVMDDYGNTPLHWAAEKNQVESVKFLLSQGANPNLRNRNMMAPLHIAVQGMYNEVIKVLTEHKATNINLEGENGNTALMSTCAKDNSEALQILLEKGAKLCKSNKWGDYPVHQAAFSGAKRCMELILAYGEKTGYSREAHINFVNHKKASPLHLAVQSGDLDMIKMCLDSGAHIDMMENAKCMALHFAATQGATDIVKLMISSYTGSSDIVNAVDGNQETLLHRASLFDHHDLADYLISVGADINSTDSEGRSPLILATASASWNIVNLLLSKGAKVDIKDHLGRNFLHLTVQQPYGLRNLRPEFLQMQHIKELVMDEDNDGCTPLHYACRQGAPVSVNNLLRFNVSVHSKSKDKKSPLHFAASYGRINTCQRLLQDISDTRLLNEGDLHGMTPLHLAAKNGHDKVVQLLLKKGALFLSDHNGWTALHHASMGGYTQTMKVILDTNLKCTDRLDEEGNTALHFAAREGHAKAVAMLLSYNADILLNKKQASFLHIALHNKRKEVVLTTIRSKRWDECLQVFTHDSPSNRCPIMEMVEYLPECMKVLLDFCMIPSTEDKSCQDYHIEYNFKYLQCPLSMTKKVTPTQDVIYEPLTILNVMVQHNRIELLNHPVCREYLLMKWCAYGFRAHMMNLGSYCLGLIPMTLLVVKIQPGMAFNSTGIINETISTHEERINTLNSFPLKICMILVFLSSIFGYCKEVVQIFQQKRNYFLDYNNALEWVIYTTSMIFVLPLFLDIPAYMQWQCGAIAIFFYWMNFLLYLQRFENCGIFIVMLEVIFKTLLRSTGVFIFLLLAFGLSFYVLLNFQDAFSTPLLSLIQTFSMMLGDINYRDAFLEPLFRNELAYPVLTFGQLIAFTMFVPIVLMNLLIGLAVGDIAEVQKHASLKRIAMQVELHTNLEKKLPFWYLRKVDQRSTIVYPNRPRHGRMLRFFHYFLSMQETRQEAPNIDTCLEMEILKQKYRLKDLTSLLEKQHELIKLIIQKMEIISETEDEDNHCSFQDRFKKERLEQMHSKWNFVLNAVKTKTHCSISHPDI
Sequence of D(3) dopamine receptor (Homo sapiens) (P35462 whole entry): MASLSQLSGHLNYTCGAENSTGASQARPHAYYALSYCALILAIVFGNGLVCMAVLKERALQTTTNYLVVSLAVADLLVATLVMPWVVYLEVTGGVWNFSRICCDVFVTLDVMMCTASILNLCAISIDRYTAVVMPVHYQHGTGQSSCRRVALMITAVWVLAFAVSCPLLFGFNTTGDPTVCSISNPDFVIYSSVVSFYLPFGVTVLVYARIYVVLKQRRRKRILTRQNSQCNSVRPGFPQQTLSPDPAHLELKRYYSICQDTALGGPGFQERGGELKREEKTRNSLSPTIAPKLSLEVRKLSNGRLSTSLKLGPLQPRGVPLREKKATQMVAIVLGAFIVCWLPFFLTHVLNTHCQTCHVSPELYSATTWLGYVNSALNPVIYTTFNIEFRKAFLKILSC

For the compound `Cn1cnc2ncn(Cc3nc(CCc4ccc(Cl)cc4)no3)c(=O)c21`, the 50% inhibitory concentration (IC50) in series [1] was determined as 10 nM; in series [3], 131 nM; in series [8], 19 nM. For the same compound, the Activity in series [2], in series [5] and in series [7] was > 77% in each case. In series [4], this compound yielded a Cmax of 7.5 µM. Besides, the EC50 in series [6] is > 40000 nM.

For the origin of these results see ChEMBL document CHEMBL3784976 (J Med Chem, 2016).
